A short description of the series: Toxicity liver stage against HepG2, at 10uM. Type of series: cell-based. Also on record: test concentration 10 uM, cell line HepG2-A16-CD81EGFP. As to conditions: human, HepG2-A16-CD81EGFP cells; read-out: INHIBITION
The gist of the method: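 Uninfected HepG2-A16-CD81EGFP cells, 3 × 10^3 per well, 1536-well, plated on prespotted compound at 10 μM final, parasite-free screening media added to match infected plates; puromycin 10 μM positive, DMSO 0.5% negative; run in parallel with 48 h PbLuc assay at 37 °C, 5% CO2; viability by CellTiter-Glo luminescence, normalized to controls.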

Consider `CC(C)c1noc(C(C)Nc2nccc(CCC(F)(F)F)n2)n1` (stereo not given), for which the cytotoxicity at 10 µM is 2.08%. Regarding `CCNC(=O)[C@@H]1CCCN1C1(C(=O)NC)CCC1`, the cytotoxicity at 10 µM is -1.66%. As to `COc1ncccc1C(Cc1ccsc1)NC(=O)Cn1cccnc1=O` (stereo not given), the cytotoxicity at 10 µM is -5.47%.

On to `CN(C)c1cc(CNC(=O)Nc2ccc(C#N)cc2)ccn1`, for which the cytotoxicity at 10 µM is -5.66%. For `CNc1nc2cn(CCc3ccc(C)cc3)c(=O)c-2c[nH]1`, the cytotoxicity at 10 µM amounted to 6.36%. Take `Fc1ccc2c(c1)C1(CCNCC1)CC2NC1CC1` (stereo not given): the cytotoxicity at 10 µM is -117%. In the case of `COCCn1ccc2cc(NC(=O)N(C)C(C)CSC)ccc21` (stereo not given) it was 0.08%; in that of `CC(C)COC[C@H]1CC[C@H]2[C@H](CCN2C(=O)c2ccncc2F)O1`, -0.171%.

With `O=C(c1cscn1)N1CCCC2(CCN2Cc2cccc(F)c2)C1` (stereo not given), the cytotoxicity at 10 µM is -112%. In the case of `Cc1ccc(C#N)c(N2CCC(c3nccn3Cc3cscn3)CC2)n1` it was -6.96%. Regarding `CCCC(=O)NC1CCN(c2ccccc2S(=O)(=O)CC)CC1`, the cytotoxicity at 10 µM was -2.78%. To `COc1ccc(CN2CCn3cccc3C2C)cc1F` (stereo not given) belongs -2.63%; to `O=C(Cc1ccccn1)N1CC[C@]2(C[C@@H](Oc3ncccc3F)CO2)C1`, -5.79%. To `Cc1n[nH]cc1CNC(C)c1cccc(N2CCCC2=O)c1` (stereo not given) belongs 6.05%; to `Cc1cc(C(=O)Nc2n[nH]c(C3CC3)n2)c2c(C)nn(C)c2n1`, 0.583%; to `CC(NC(=O)c1ccc(F)cc1F)c1cnn(C)c1` (stereo not given), 3.68%. Take `COc1cccc(CNCc2cccc(Cl)c2)c1O`: the cytotoxicity at 10 µM was 1.29%.

In the case of `NCc1cc(-c2ccccc2)n2nccc2n1`, the cytotoxicity at 10 µM was -14.7%.

Consider `CN1C(=O)CO[C@H]2CN(C(=O)c3ccc4c(c3)CCCC4)C[C@@H]21`, for which the cytotoxicity at 10 µM is 5.45%.

Regarding `O=C1CO[C@@H]2CN(C3CCOCC3)C[C@H]2N1Cc1ccncc1`, the cytotoxicity at 10 µM was -151%. In the case of `Cc1ccc(S(=O)(=O)N(C)CC(N)=O)c(Cl)c1` it was 5.79%; in that of `CCCS(=O)(=O)N1CCO[C@H]2[C@@H](Oc3cccnc3)CC[C@@H]21`, -3.15%. In the case of `CCc1cc(NCCCN(C)C2CCCC2)ncn1` it was 1.75%; in that of `Cc1ncc(-c2ccnc(SCCN(C)C)n2)c(-c2ccco2)n1`, -7.25%; in that of `O=C(c1ccnc(C2CCNCC2)c1)N1CCCOCC1`, -3.64%. To `CC(C)COCCC(=O)NCCC(=O)N1CCN(c2ccccn2)CC1` belongs 9.46%; to `c1cncc(O[C@H]2COCCN(C3CCC3)C2)c1`, 0.514%. Consider `c1ccc(-c2nc(CCNCc3ccncc3)co2)cc1`, for which the cytotoxicity at 10 µM amounted to 6.07%.

For `Cc1nn(C)cc1S(=O)(=O)N[C@@H]1CCC[C@@H](n2ccnc2)[C@@H]1O`, the cytotoxicity at 10 µM is 0.651%. In the case of `O=C(Nc1ccnc(OC2CCOC2)c1)c1ccc(F)cc1Cl` (stereo not given) it was 3.44%. In the case of `CC(C)(C)c1ccc(C2(C(=O)NCCS(C)(=O)=O)CC2)cc1` it was 2.91%; in that of `Cc1noc(NC(=O)c2ccc(C)c(F)c2)n1`, -10.1%; in that of `CN(C)c1ncc2c(n1)C1(CCN(CC3CC3)C1)COC2` (stereo not given), -12.9%.

Turning to `Cc1cc(C)n(CC(=O)N2CCC(Nc3cccnn3)CC2)n1`, the cytotoxicity at 10 µM was -0.397%. On to `CCOc1ncccc1CNC(=O)NC1CCOc2ccccc21` (stereo not given), for which the cytotoxicity at 10 µM was -9.65%.

With `Cc1ccc(-c2noc(CCC(=O)NC(C)Cn3cccn3)n2)cc1` (stereo not given), the cytotoxicity at 10 µM is 8.41%.

For `O=S(=O)(NCCCn1cncn1)c1ccc2c(c1)CCCC2`, the cytotoxicity at 10 µM was determined as 4.16%. In the case of `COC(=O)c1cc(NC(=O)CCc2cscn2)ccc1C`, the cytotoxicity at 10 µM was -0.172%. To `CC(C)c1cccc(-n2cc(O)c(C(=O)NCCCn3cccn3)n2)c1` belongs -1.59%. To `CN(Cc1ccc(F)c(F)c1)Cc1cc2c(cc1Br)OCCO2` belongs -140%; to `Cc1c(-c2n[nH]c3c2CN(CC2CCOC2)CC3)cccc1C(F)(F)F` (stereo not given), -43.2%; to `O=C(c1cnoc1)N1CCC[C@]2(C[C@@H](Oc3ccccn3)CO2)C1`, -5.96%. In the case of `CCOC[C@]12COC[C@H]1CN(Cc1cccc(OC)c1)C2`, the cytotoxicity at 10 µM was -75.9%. To `Cc1cccc(CN2CCC(c3nccn3CC(N)=O)CC2)n1` belongs -5.41%. In the case of `CCc1c(C(=O)N2CCC3(CCCN(CCO)C3=O)C2)csc1C` (stereo not given), the cytotoxicity at 10 µM was -128%. As to `O=C(Cn1ccc2ccc(Cl)cc21)NCc1ccc(C(=O)O)cc1`, the cytotoxicity at 10 µM stood at 7.91%.

As to `CC(C)NC(=O)NC[C@H]1C[C@@H]2CCN1C[C@@H]2CN(C)c1ccccc1`, the cytotoxicity at 10 µM amounted to 1.95%. In the case of `CN(CC(=O)N1CCCC1c1noc(C2CC2)n1)C1CC1` (stereo not given) it was 9.62%; in that of `O=C(O)c1ccccc1-n1cnc(CN2CCc3ccccc3C2)c1`, 13.6%. To `COc1ccc(C(=O)N2CCCC(n3cc(C)cn3)C2)c(F)c1` (stereo not given) belongs -10.2%; to `CC(Nc1cccc(CN2CCOC2=O)c1)C(=O)NC(N)=O` (stereo not given), -7.44%; to `CCCS(=O)(=O)N1CCC(NC(=O)c2cc3ccccc3s2)CC1`, 4.69%. To `O=C1CCC2(CCCO2)CCN1Cc1noc(C2CCCC2)n1` (stereo not given) belongs 4.24%; to `CC(C)CS(=O)(=O)N1CCC2(CN(c3cccc(F)c3)C(=O)CN2C)C1` (stereo not given), -75.2%. In the case of `CNC(=O)C1CN(C)CCN(CCCOc2ccccc2F)C1` (stereo not given), the cytotoxicity at 10 µM is -1%.

Regarding `c1cncc(COC2COC3(CCN(c4cnccn4)CC3)C2)c1` (stereo not given), the cytotoxicity at 10 µM was determined as 1.89%. With `Cc1nccc(N(C)Cc2ncc(-c3ccccc3C(=O)O)s2)n1`, the cytotoxicity at 10 µM was 1.31%. With `COCCN(Cc1ccc(F)cc1C#N)CC(F)(F)F`, the cytotoxicity at 10 µM is -3.02%. In the case of `CCc1cccc(NC(=O)CCN2CC=C(c3cnn(C)c3)CC2)c1` it was 1.2%; in that of `O=C(COc1ccccc1)NCC1CCN(Cc2ccsc2)CC1`, -4.59%; in that of `CCOc1ncccc1NC(=O)NC1CCN(c2ncccn2)CC1`, -33.3%. On to `Cc1nn(C)c2cn(CC(=O)N3CCN(c4ccccc4)CC3)nc12`, for which the cytotoxicity at 10 µM stood at 6.94%.

On to `COc1ccc(-c2noc(CN3CC(n4cc(C)cn4)C3)n2)cc1`, for which the cytotoxicity at 10 µM was -5.97%.

Take `COc1ccccc1OCCNCc1c(C)nn(C)c1N(C)C`: the cytotoxicity at 10 µM was -2.9%. In the case of `CC(C)n1cc(C(=O)NCC(CO)Cc2cccs2)cn1` (stereo not given) it was 7.64%; in that of `Nc1nc2c(c(NCc3ccncc3)n1)CCCC2`, 4.56%. On to `CCCS(=O)(=O)NC(=O)c1sc(C2CCCC2)nc1C`, for which the cytotoxicity at 10 µM amounted to 0.521%. To `CCN1CC[C@@]2(C(=O)N3CCCC3)CCN(S(C)(=O)=O)CC[C@@H]12` belongs -0.537%; to `CC(=O)NC1CCCN(C(=O)Nc2nnc(C(C)C)s2)C1` (stereo not given), 12.6%; to `Cc1nc(N2CCCC2)nc2c1CCN(C(=O)C1CCCC1)CC2`, -0.265%. To `Cc1nn(C)c(C)c1C(=O)N1CCN(c2ccncc2Cl)CC1` belongs -2.25%; to `O=C(NCC(O)COc1ccc(C(F)(F)F)cc1)Nc1nncs1` (stereo not given), -14.2%; to `CC1c2ncc(Cn3cncn3)n2CCN1C(=O)Cc1cccs1` (stereo not given), 7.89%. For the compound `CC(C)(C)N1CCN(C(=O)Nc2cc(C(F)(F)F)c[nH]c2=O)CC1`, the cytotoxicity at 10 µM was 5.08%. In the case of `O=C(NCc1cccc(N2CC=CC2)c1)NC1CC1` it was 9.34%; in that of `CCCn1ncc(CN2C[C@@H]3CCCN3C[C@@H]2CCSC)c1C`, 4.06%; in that of `CN(C)S(=O)(=O)N1CCC[C@]2(C[C@@H](Oc3ccccn3)CO2)C1`, -2.31%.

In the case of `CCC1CCC(CNC(=O)c2c[nH]c(=O)c(Cl)c2)CC1` (stereo not given), the cytotoxicity at 10 µM is -8.46%. To `CCc1ccc(CN2CCN(C(=O)C(C)C)[C@@H]3CS(=O)(=O)C[C@@H]32)cc1` belongs 2.11%; to `O=C(c1cccs1)N1CCCC(c2cc(C(F)F)n3ncnc3n2)C1` (stereo not given), -23.4%. For `COc1cc(N2CC[C@@H]3O[C@H](C(=O)NCC4CC4)C[C@@H]32)ncn1`, the cytotoxicity at 10 µM was 10.7%. Turning to `O=C(NCCc1ccsc1)c1ccoc1`, the cytotoxicity at 10 µM was -3.3%. To `O=C1CO[C@H]2CN(Cc3ccc(C(F)(F)F)cc3)C[C@H]2N1` belongs -4.63%; to `CN1CCN(Cc2c(-c3ccco3)[nH]c3ncccc23)CC1`, 5.63%. Consider `Cc1ccc(N2CCO[C@@H]3CN(Cc4cccc(C)n4)CC[C@@H]3C2)nn1`, for which the cytotoxicity at 10 µM turned out to be 7.67%. To `NC(=O)NCC(=O)N1CCCC(c2nccn2CC2CCC2)C1` (stereo not given) belongs -4.59%. In the case of `Cc1nnc2n1CCN(CCS(=O)(=O)c1ccc(Cl)cc1)C2` it was -4.53%; in that of `O=C(N1CCOCC1)N1CCN(c2ccc(Cl)nn2)C(=O)C1`, 8.57%; in that of `CCC(COC)NC(=O)N1CCC(n2ccc(C(F)(F)F)n2)CC1` (stereo not given), -12%. As to `CN(C)[C@@H]1CCN(C(=O)c2cccc(C#N)c2)[C@H]1Cc1cnn(C)c1`, the cytotoxicity at 10 µM was -72.6%. In the case of `CCOCCC1(CNC(=O)c2ccncc2)CCC1` it was 4.11%. Take `Cc1cc(C(=O)CN2CCN(c3cnccn3)CC2)c(C)n1C(C)C`: the cytotoxicity at 10 µM stood at 7.36%. In the case of `COc1cc(N2CC[C@@H]3O[C@H](C(=O)N(C)C)C[C@@H]32)ncn1` it was 1.14%. Turning to `COc1cccc2c1OCC(C(=O)N1CCC(N3CCOC3=O)CC1)C2` (stereo not given), the cytotoxicity at 10 µM was -19.7%. To `Cc1cccc(N2CCC3(CCCN(C(=O)c4cccnc4)C3)CC2)n1` belongs 3.77%.

Values taken from ChEMBL document CHEMBL4513216, “Probing the Open Global Health Chemical Diversity Library for Multistage-Active Starting Points for Next-Generation Antimalarials” (ACS Infect Dis, 2020).
